This passage reports IC50, Kb and Activity results from ChEMBL document CHEMBL1641503, “5-Non-amino aromatic substituted naphthalimides as potential antitumor agents: Synthesis via Suzuki reaction, antiproliferative activity, and DNA-binding behavior” (Bioorg Med Chem, 2011).

One experiment concerns HeLa. The experiment in a line: Antiproliferative activity against human HeLa cells after 48 hrs by MTT assay. In kind it is functional, cell-based. In a few lines:
(§1)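 Cells seeded at 2.5 × 10⁴/well in 1640 complete medium, 37 °C, 5% CO₂, 24 h; compounds added at 100 to 0.01 µM for 48 h; D-Hank's buffer negative control. Cells washed twice with PBS, MTT (0.5 g/L in PBS, in complete medium) 4 h, DMSO to dissolve; absorbance at 492 nm (reference 630 nm). At least three experiments; mean percentage absorbance plotted against concentration.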

Experiment [1] in a line: Antiproliferative activity against mouse P388D1 cells after 48 hrs by MTT assay. Type of experiment: functional, cell-based. Conditions: P388D1, 48 h. In outline: as §1
(Tetrazolium assays rely on reduction of a dye to a coloured formazan, in cell work by metabolically active cells.)

The subject of experiment [2] is Calf thymus DNA. Briefly: Binding affinity to calf thymus DNA by fluorescence assay. Type of experiment: nucleic-acid assay. Conditions: Bos taurus. In outline: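 CT-DNA held at 50 µM with compound 1 to 25 µM in Tris–HCl (30 mM, pH 7.5); compound without DNA as control. Solutions ultrasonically shaken 1 day at 25 °C in the dark. Fluorescence read at 350 nm excitation. Scatchard binding constant K_b derived from quenching (F0 vs F1) via Scatchard plot.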

The test system of experiment [3] is Calf thymus DNA. Briefly: Binding affinity to calf thymus DNA at 10 uM by circular dichroism assay. The settings on record: Bos taurus. Type of experiment: nucleic-acid assay. In outline: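 CD spectra of CT-DNA (100 µM) with compound at 10 µM in Tris–HCl buffer (pH 7.0), 1-cm quartz cell, 200–600 nm; buffer spectrum subtracted.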
(CD spectra are sensitive to the conformation of chiral molecules.)

Experiment [4] relates to Calf thymus DNA. Briefly: Binding affinity to calf thymus DNA assessed as increase of viscosity of DNA solution at 100 uM. In kind it is nucleic-acid assay. Conditions: Bos taurus. In outline:
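Ubbelohde viscometry at 25 ± 0.1 °C. CT-DNA 100 µM in Tris–HCl (30 mM, pH 7.5), kept at 4 °C overnight, sonicated 10 min, filtered 0.45 µm. Flow time measured three times per sample and averaged, corrected for buffer. (η/η0)^1/3 plotted versus compound/DNA ratio.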

The source made the active and inactive calls. No cut-off for these calls is given here.

Take `CN(C)CCN1C(=O)c2cccc3cc(-c4cccs4)cc(c23)C1=O`: the results for the half-maximal inhibitory concentration (IC50) (with HeLa; in experiment [1]) were 3100 nM and 680 nM, respectively. This compound also yielded a Kb in the experiment with Calf thymus DNA [2] of 13.2 ×10⁵ /M. Besides, the outcome in the experiment with Calf thymus DNA [3] and with Calf thymus DNA [4] was Active.

Consider `CN(C)CCN1C(=O)c2cccc3cc(-c4ccccc4)cc(c23)C1=O`, for which the IC50 (in general, the concentration that gives 50% inhibition) with HeLa was found to be 5700 nM; in experiment [1], 680 nM. In addition, in the experiment with Calf thymus DNA [2], the Kb was found to be 10.8 ×10⁵ /M. For the same compound, the result in the experiment on Calf thymus DNA [3] and in the experiment on Calf thymus DNA [4] was Active.

Turning to `CN(C)CCN1C(=O)c2cccc3cc(-c4ccc(C(F)(F)F)cc4)cc(c23)C1=O`, the Kb in the experiment with Calf thymus DNA [2] was determined as 11.8 ×10⁵ /M.

Turning to `Cc1ccc(-c2cc3c4c(cccc4c2)C(=O)N(CCN(C)C)C3=O)cc1`, the concentration for half-maximal inhibition (IC50) in the experiment with HeLa stood at 45800 nM; in experiment [1] it was 2190 nM. The Kb in the experiment with Calf thymus DNA [2] was 10.8 ×10⁵ /M.

Regarding `CN(C)CCN1C(=O)c2cccc3cc(-c4ccc(F)cc4)cc(c23)C1=O`, the Kb in the experiment on Calf thymus DNA [2] worked out at 12.4 ×10⁵ /M.

As to `CN(C)CCN1C(=O)c2cccc3cc(-c4cccc([N+](=O)[O-])c4)cc(c23)C1=O`, the IC50 in the experiment on HeLa amounted to 4700 nM; in experiment [1] it was 380 nM. This compound also registered a Kb in the experiment with Calf thymus DNA [2] of 14.8 ×10⁵ /M.

Turning to `CN(C)CCN1C(=O)c2cccc3cc(N)cc(c23)C1=O` [AMONAFIDE], the IC50 was 6020 nM in the experiment with HeLa and 680 nM in experiment [1]. The compound further yielded a Kb in the experiment with Calf thymus DNA [2] of 1.05 ×10⁵ /M.

`CN(C)CCN1C(=O)c2cccc3cc(-c4ccc(F)c(F)c4)cc(c23)C1=O`: the IC50 in the experiment with HeLa was determined as 5300 nM; in experiment [1], 980 nM. Also, in the experiment with Calf thymus DNA [2], the Kb was 12.8 ×10⁵ /M.
